# Assays:
# [1] = target: Cyclin-dependent kinase 4/cyclin D1 (Homo sapiens, UniProt P11802); assay: Inhibition of CDK4/cyclin D1 (unknown origin) using Rb as substrate after 60 mins by scintillation counting analysis in presence of [r-33P]ATP; type: protein-complex assay
# [2] = target: Cyclin-dependent kinase 1/cyclin B1 (Homo sapiens, UniProt P06493); assay: Inhibition of CDK1/cyclin B (unknown origin) using histone H1 as substrate after 60 mins by scintillation counting analysis in presence of [r-33P]ATP; type: protein-complex assay
# Sequence of Cyclin-dependent kinase 1/cyclin B1 (P06493 whole entry): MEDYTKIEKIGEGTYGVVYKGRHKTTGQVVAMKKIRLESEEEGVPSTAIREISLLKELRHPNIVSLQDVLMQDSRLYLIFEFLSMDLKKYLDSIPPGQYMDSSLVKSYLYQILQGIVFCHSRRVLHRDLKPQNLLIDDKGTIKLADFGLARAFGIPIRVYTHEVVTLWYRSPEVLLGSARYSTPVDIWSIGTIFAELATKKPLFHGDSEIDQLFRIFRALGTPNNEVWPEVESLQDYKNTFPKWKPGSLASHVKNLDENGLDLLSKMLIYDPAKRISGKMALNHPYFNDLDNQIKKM
# Sequence of Cyclin-dependent kinase 1/cyclin B1 (P14635 whole entry, further chain): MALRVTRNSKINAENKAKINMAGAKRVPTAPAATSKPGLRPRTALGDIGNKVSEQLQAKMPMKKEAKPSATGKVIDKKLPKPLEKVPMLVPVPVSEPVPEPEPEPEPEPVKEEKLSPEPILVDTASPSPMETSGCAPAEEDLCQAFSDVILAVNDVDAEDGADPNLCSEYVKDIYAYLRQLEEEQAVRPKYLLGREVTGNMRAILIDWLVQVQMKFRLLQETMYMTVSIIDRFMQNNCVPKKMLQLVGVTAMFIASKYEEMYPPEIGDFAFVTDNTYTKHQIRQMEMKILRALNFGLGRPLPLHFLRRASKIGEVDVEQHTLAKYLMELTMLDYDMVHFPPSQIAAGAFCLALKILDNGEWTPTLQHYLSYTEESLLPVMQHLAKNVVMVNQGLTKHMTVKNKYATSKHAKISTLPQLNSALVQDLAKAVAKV
# [3] = Antiproliferative activity against Rb-negative human MDA-MB-436 cells assessed as incorporation of [3H]thymidine into DNA after 72 hrs by beta-plate counting analysis; type: functional
# [4] = Clearance in iv dosed rat; type: ADME, organism-based; conditions: in vivo
# Outline: (§1)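 Intravenous and oral (gavage, solution) PK in rat, dog and cynomolgus monkey. The rat vehicle for both routes was water/acetate/tween at pH 4, 96/3/1 (v/v/v). Dog and monkey iv doses used 40% PG aqueous solution at pH 2, and their oral doses used 20% captisol aqueous solution.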
# [5] = Oral bioavailability in rat; type: ADME, organism-based; conditions: in vivo; outline: as §1
# [6] = target: T1, Receptor-type tyrosine-protein kinase FLT3 (Homo sapiens, UniProt P36888); assay: Binding affinity to wild type FLT3 (unknown origin)
# T1 sequence (P36888 whole entry): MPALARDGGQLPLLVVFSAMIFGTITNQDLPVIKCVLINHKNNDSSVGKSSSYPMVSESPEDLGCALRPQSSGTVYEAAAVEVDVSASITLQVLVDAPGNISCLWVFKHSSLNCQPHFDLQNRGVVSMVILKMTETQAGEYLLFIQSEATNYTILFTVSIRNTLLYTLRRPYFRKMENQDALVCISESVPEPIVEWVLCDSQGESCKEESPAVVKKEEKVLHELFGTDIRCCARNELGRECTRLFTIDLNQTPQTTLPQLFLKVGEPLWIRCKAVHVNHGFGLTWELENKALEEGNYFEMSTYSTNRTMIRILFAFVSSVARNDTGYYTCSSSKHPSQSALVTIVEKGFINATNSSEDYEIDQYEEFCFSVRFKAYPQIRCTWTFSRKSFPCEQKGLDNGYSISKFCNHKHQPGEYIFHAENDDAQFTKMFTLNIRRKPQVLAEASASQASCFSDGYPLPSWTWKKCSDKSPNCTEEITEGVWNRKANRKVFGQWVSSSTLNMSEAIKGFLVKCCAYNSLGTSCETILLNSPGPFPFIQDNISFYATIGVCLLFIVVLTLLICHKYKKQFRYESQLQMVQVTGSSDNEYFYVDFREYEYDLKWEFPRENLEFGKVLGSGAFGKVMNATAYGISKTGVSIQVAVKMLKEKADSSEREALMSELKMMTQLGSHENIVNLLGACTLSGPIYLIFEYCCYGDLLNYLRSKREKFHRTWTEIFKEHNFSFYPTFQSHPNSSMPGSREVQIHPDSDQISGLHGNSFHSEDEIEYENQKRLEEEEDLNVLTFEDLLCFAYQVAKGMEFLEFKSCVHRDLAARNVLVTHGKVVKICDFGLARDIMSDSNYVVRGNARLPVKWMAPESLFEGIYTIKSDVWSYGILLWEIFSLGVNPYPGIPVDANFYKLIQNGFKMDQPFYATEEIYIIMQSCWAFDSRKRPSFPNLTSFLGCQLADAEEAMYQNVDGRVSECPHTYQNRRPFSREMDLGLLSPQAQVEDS
# [7] = target: Receptor-type tyrosine-protein kinase FLT3 (Homo sapiens, UniProt P36888, ITD); assay: Binding affinity to FLT3 ITD mutant (unknown origin)
# [8] = target: Receptor-type tyrosine-protein kinase FLT3 (Homo sapiens, UniProt P36888, D835Y); assay: Binding affinity to FLT3 D835Y mutant (unknown origin)
# [9] = target: Receptor-type tyrosine-protein kinase FLT3 (Homo sapiens, UniProt P36888, D835H); assay: Binding affinity to FLT3 D835H mutant (unknown origin)
# [10] = target: Receptor-type tyrosine-protein kinase FLT3 (Homo sapiens, UniProt P36888, K663Q); assay: Binding affinity to FLT3 K663Q mutant (unknown origin)
# U-937 = assay: Antiproliferative activity against human U937 cells assessed as incorporation of [3H]thymidine into DNA after 72 hrs by beta-plate counting analysis
# MOLM-13 [11] = assay: Induction of apoptosis in human MOLM13 cells harboring FLT3 ITD mutant at 1 uM after 48 hrs by Annexin V/Sytox Green staining based flow cytometry; type: functional
# Outline: (§2)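 MOLM13, sorafenib-resistant MOLM13 and U937 cells were each exposed to compound at 1 μM for 48 h. Cells were then stained with Annexin V/Sytox Green and analysed by flow cytometry. Readout is apoptotic cells as a percentage of all cells analysed.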
# MOLM-13 [12] = assay: Induction of apoptosis in sorafenib-resistant human MOLM13 cells harboring FLT3 ITD+D835Y mutant at 1 uM after 48 hrs by Annexin V/Sytox Green staining based flow cytometry; type: functional; outline: as §2
# [13] = Volume of distribution at steady state in iv dosed rat; type: ADME, organism-based; conditions: in vivo, read-out: Vdss; outline: as §1
# [14] = Elimination half-life in iv dosed dog; type: ADME, organism-based, Canis lupus familiaris; conditions: in vivo, read-out: beta t1/2 (converted); outline: as §1
# [15] = Volume of distribution at steady state in iv dosed cynomolgus monkey; type: ADME, organism-based, Macaca fascicularis; conditions: in vivo, read-out: Vdss; outline: as §1
# [16] = Oral bioavailability in cynomolgus monkey; type: ADME, organism-based, Macaca fascicularis; conditions: in vivo; outline: as §1
# MOLM-13 [17] = assay: Antitumor activity against human MOLM13 cells xenografted in po dosed CrTac:NCR-Foxn1nu (NCR) nude mouse assessed as tumor growth inhibition administered qd for 8 days; type: functional
# Outline: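 Oral dosing once daily, day 5 to day 13, in NCR nude mice bearing established subcutaneous human MOLM13 AML xenografts, at 25, 50, 75 and 150 mg/kg against a vehicle group. Tumor growth inhibition read on day 14. AUC comes from terminal PK on plasma collected after the final dose.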
# Sequence of Cyclin-dependent kinase 4/cyclin D1 (P11802 whole entry): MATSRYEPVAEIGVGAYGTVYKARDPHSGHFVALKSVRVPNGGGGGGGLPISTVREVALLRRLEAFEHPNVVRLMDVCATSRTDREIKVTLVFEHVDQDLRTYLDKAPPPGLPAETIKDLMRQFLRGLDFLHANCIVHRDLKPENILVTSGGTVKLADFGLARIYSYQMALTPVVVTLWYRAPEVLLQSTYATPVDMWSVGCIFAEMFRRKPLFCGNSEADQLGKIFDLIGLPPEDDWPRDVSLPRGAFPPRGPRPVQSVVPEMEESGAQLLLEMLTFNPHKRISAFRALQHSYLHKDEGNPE
# Sequence of Cyclin-dependent kinase 4/cyclin D1 (P24385 whole entry, further chain): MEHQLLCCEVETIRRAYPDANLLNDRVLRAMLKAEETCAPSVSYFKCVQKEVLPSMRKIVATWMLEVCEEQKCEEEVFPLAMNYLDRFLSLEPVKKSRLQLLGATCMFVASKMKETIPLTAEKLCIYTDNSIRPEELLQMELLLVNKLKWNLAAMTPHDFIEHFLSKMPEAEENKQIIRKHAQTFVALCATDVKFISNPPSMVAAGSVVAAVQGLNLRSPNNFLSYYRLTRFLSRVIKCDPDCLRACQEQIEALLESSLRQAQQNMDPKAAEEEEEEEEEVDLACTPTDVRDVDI
smiles,measurement,setting,value
C[C@H]1CC[C@H](n2c3cnccc3c3cnc(Nc4ccc5c(n4)CCN(C(=O)CO)C5)nc32)CC1,IC50,[1],3 nM
same,IC50,[2],2220 nM
same,IC50,[3],3830 nM
same,clearance,[4],6.5 mL/min/kg
same,bioavailability,[5],75%
same,Kd,[6],4 nM
same,Kd,[7],4 nM
same,Kd,[8],1 nM
same,Kd,[9],1 nM
same,Kd,[10],4 nM
same,IC50,U-937,52 nM
same,Activity,MOLM-13 [11],82.3%
same,Activity,MOLM-13 [12],70.86%
same,Vd,[13],1.8 L/kg
same,half-life,[14],4.1 h
same,Vd,[15],3.2 L/kg
same,bioavailability,[16],44%
same,TGI,MOLM-13 [17],Dose-dependent effect
same,ED50,"MOLM-13 [17]; MOLM-13, po, 192 h",22 mg/kg

# Source: ChEMBL document CHEMBL3232894, “Discovery of AMG 925, a FLT3 and CDK4 dual kinase inhibitor with preferential affinity for the activated state of FLT3” (J Med Chem, 2014)
